Source: ChEMBL document CHEMBL1136130, “Synthesis and biological evaluation of gambierol analogues” (Bioorg Med Chem Lett, 2003)

Assay: Minimal lethal dose of compound expressed as toxicity against male mice (ddY strain) after intraperitoneal administration
Settings: mouse, in vivo, ip
Outline: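 Male ddY mice (12–17 g) received single intraperitoneal injections of HPLC-purified samples suspended in 1% Tween 60 at a range of dose levels. Lethality and neurological signs were observed. The minimal lethal dose is reported in mg/kg.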

SMILES | Min lethal dose [mg/kg]
C=CC/C=C\C=C/[C@H]1O[C@H]2C[C@H]3O[C@H]4CC[C@H]5O[C@H]6C[C@@]7(C)O[C@@]8(C)[C@@H](O)C[C@H](CCCO)O[C@@H]8C[C@@H]7O[C@@H]6C[C@@H]5O[C@]4(C)C[C@]3(C)O[C@@H]2C=C[C@@H]1O | 0.34
CC(=O)OC[C@H]1O[C@H]2C[C@H]3O[C@H]4CC[C@H]5O[C@H]6C[C@@]7(C)O[C@@]8(C)[C@@H](O)C[C@H](CCCO)O[C@@H]8C[C@@H]7O[C@@H]6C[C@@H]5O[C@]4(C)C[C@]3(C)O[C@@H]2CC[C@@H]1OC(C)=O | > 8.2
CCCCC/C=C\[C@H]1O[C@H]2C[C@H]3O[C@H]4CC[C@H]5O[C@H]6C[C@@]7(C)O[C@@]8(C)[C@@H](OCc9ccccc9)C[C@H](CCCOCc9ccccc9)O[C@@H]8C[C@@H]7O[C@@H]6C[C@@H]5O[C@]4(C)C[C@]3(C)O[C@@H]2CC[C@]1(C)O[Si](C)(C)C(C)(C)C | > 7.6
C=CC/C=C\C=C/[C@H]1O[C@H]2C[C@H]3O[C@H]4CC[C@H]5O[C@H]6C[C@@]7(C)O[C@@]8(C)[C@@H](O)C[C@H](CCCO)O[C@@H]8C[C@@H]7O[C@@H]6C[C@@H]5O[C@]4(C)C[C@]3(C)O[C@@H]2C=C[C@]1(C)O | 0.05
C=CC/C=C\C=C/[C@H]1O[C@H]2C[C@H]3O[C@H]4CC[C@H]5O[C@H]6C[C@@]7(C)O[C@@]8(C)[C@@H](O)C[C@H](CCCO)O[C@@H]8C[C@@H]7O[C@@H]6C[C@@H]5O[C@]4(C)C[C@]3(C)O[C@@H]2CC[C@]1(C)O | 7.9
C[C@@]12O[C@]3(C)C[C@@H]4O[C@@H]5CC[C@@H]6O[C@@H]7C[C@@H]8O[C@H](CO)[C@@H](O)CC[C@H]8O[C@@]7(C)C[C@@]6(C)O[C@H]5C[C@H]4O[C@H]3C[C@H]1O[C@@H](CCCO)C[C@@H]2O | > 18.3
C=CC/C=C\C=C/[C@H]1O[C@H]2C[C@H]3O[C@H]4CC[C@H]5O[C@H]6C[C@@]7(C)O[C@@]8(C)[C@@H](O)C[C@H](CCCO)O[C@@H]8C[C@@H]7O[C@@H]6C[C@@H]5O[C@]4(C)C[C@]3(C)O[C@@H]2CC[C@@H]1O | > 11.9
